Measurements from ChEMBL document CHEMBL3425488, “Novel histone deacetylase inhibitors induce growth arrest, apoptosis, and differentiation in sarcoma cancer stem cells” (J Med Chem, 2015).
Active and inactive are the calls of the source. The calls are words filed in the database; no cut-off is given here.

Key:
[1] = target: T1, Histone deacetylase 7 (Homo sapiens, UniProt Q8WUI4); assay: Inhibition of recombinant HDAC7 (unknown origin) by homogeneous fluorescence release assay
T1 sequence (Q8WUI4 whole entry): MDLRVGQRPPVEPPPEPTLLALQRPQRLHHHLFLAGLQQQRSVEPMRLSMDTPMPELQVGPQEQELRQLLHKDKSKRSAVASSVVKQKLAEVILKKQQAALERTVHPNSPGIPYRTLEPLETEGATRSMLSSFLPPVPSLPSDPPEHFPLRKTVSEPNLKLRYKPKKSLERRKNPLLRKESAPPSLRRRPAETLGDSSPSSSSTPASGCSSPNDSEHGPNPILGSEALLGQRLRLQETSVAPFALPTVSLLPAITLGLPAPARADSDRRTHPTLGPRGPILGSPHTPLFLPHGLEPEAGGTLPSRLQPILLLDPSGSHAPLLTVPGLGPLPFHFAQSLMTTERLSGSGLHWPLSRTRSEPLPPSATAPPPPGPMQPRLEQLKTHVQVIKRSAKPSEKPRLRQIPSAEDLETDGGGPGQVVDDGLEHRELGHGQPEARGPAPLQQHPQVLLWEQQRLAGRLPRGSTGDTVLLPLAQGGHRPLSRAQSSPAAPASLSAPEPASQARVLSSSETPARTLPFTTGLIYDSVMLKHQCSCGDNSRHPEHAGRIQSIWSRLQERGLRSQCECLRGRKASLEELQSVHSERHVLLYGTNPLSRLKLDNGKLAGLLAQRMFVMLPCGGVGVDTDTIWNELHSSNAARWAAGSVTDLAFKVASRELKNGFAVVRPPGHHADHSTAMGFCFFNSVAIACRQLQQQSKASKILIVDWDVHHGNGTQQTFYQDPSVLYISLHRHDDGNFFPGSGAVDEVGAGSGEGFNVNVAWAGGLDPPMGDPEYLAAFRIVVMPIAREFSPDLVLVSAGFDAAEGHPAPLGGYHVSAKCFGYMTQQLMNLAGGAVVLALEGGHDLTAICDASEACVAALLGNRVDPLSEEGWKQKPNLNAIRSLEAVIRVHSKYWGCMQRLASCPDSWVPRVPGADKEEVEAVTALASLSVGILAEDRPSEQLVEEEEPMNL
Method in brief: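 Isoform enzyme assay run in 10-dose IC50 mode. Compounds were serially diluted 3-fold starting from 50 μM solutions.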

[2] = test system: A204; assay: Cytotoxicity against human A204 cells assessed as cell viability after 72 hrs by MTT assay; format: functional, cell-based
Method in brief: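 Sarcosphere-derived CSC cultures exposed 72 h to concentrations from 100 μM down to 0.1 μM. Viability compared with DMSO-only treated cells. IC50 calculated by linear regression.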

[3] = test system: HOS; assay: Antiproliferative activity against HOS cells after 24 to 72 hrs by […] dye exclusion assay; format: functional, cell-based; conditions: Homo sapiens
Method in brief: (§1)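 Sarcosphere-derived CSCs, dissociated to single cells, plated at 50000/well in complete IMDM for adhesion. After 24 h, exposed to 0.5, 1 and 2 μM. Viable cells counted by dye exclusion at 24, 48 and 72 h. Growth inhibition is expressed relative to DMSO-treated controls. Three experiments in duplicate.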

[4] = test system: RD; assay: Antiproliferative activity against human RD cells after 24 to 72 hrs by […] dye exclusion assay; format: functional, cell-based; method in brief: as §1
[5] = test system: SK-ES1; assay: Antiproliferative activity against human SK-ES-1 cells after 24 to 72 hrs by […] dye exclusion assay; format: functional, cell-based; method in brief: as §1
[6] = test system: A673; assay: Antiproliferative activity against human A673 cells after 24 to 72 hrs by […] dye exclusion assay; format: functional, cell-based; method in brief: as §1
[7] = target: T2, Protein deacetylase HDAC6 (Homo sapiens) (UniProt Q9UBN7); assay: Inhibition of HDAC6 in human MG63 cells assessed as upregulation of acetyl-tubulin level at 0.5 to 2 uM after 24 hrs by Western blot analysis relative to control; format: cell-based; conditions: MG-63
T2 sequence (whole entry): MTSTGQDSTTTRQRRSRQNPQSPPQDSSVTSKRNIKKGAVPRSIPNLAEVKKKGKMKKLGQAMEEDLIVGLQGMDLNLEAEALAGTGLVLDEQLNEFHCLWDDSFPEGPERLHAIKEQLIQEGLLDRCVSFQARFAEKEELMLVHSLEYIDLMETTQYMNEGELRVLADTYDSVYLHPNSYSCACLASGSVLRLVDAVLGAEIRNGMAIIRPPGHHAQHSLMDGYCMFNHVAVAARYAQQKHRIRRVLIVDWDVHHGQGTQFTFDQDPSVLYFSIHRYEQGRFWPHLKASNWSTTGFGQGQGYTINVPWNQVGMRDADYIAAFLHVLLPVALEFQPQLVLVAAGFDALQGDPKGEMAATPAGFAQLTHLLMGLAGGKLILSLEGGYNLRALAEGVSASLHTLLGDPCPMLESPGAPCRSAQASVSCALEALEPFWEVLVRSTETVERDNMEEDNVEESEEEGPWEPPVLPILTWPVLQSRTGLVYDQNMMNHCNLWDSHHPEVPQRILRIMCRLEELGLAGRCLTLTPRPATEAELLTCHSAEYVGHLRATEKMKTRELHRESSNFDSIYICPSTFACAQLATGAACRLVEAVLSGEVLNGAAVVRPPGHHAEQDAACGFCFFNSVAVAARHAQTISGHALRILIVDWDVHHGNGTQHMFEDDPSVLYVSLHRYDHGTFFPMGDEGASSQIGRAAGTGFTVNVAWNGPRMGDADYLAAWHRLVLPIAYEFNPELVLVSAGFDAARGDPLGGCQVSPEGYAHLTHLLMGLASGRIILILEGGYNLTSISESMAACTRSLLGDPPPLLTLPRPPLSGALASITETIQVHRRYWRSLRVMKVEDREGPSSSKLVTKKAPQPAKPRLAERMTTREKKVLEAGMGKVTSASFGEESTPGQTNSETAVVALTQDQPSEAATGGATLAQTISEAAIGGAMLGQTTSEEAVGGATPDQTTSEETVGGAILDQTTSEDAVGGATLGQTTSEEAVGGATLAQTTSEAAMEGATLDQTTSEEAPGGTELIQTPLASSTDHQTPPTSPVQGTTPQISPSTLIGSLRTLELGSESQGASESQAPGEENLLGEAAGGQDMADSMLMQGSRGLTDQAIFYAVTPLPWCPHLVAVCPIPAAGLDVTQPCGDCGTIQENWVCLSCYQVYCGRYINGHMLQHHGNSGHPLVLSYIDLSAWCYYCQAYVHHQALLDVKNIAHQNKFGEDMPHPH
Method in brief: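 MG-63 sarcosphere-derived CSCs treated 24 h with 0.5 and 2 μM. Acetyl-tubulin measured by Western blot with densitometry normalized to TBP and expressed as index versus negative control.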

[8] = test system: MG-63; assay: Induction of apoptosis in human MG63 cells assessed as formation of apoptotic bodies after 48 hrs by Hoechst 33258 staining-based fluorescence microscopic analysis; format: functional, cell-based
Method in brief: (§2)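 Dissociated sarcospheres seeded on glass coverslips in complete IMDM and exposed to 0.5, 1 and 2 μM for 48 h; untreated cells as negative control. Fixed in methanol/acetic acid (3:1), then stained with 2.25 μg/mL Hoechst 33258 for 10 min at rt in the dark. Apoptotic-body nuclei counted over at least five fields (20× objective) and reported as percentage of cells.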

[9] = test system: A673; assay: Induction of apoptosis in human A673 cells at 1 to 2 uM after 48 hrs by Hoechst 33258 staining-based fluorescence microscopic analysis; format: functional, cell-based; method in brief: as §2

## O=C(/C=C/c1ccc(NC(=O)C(Cc2ccccc2)c2ccccc2)cn1)NO (stereo not drawn)
[1]
  IC50: 8.77 µM
[2]
  Activity: Dose-dependent effect
[3]
  Activity: Dose-dependent effect
[4]
  Activity: Dose-dependent effect
[5]
  Activity: Dose-dependent effect
[6]
  Activity: Dose-dependent effect
[7]
  inhibition: Active
[8]
  Activity: Dose-dependent effect
[9]
  Activity: Active

## O=C(CCCCSc1nc(-c2ccc(-c3ccccc3)cc2)cc(=O)[nH]1)NO
[1]
  IC50: > 50 µM
[2]
  Activity: Dose-dependent effect
[3]
  Activity: Dose-dependent effect
[4]
  Activity: Dose-dependent effect
[5]
  Activity: Dose-dependent effect
[6]
  Activity: Dose-dependent effect
[7]
  inhibition: Active
[8]
  Activity: Dose-dependent effect
[9]
  Activity: Active
